Test results published in ChEMBL document CHEMBL1140840, “New insight for fluoroquinophenoxazine derivatives as possibly new potent topoisomerase I inhibitor” (Bioorg Med Chem Lett, 2008).

What was measured:
HL-60 = test: Cytotoxicity against human HL60 cells; assay type: functional, cell-based
Procedure, shortened: (§1)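 Cells seeded at 2–4 × 10⁴ per well, grown overnight in medium with 10% FBS at 37 °C under 5% CO₂. On day 2 the medium was replaced with medium holding graded compound concentrations. Absorbance was read at 450 nm. IC50 came from a four-parameter logistic fit. Mean ± SD of three experiments, each in triplicate.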

DU-145 = test: Cytotoxicity against human DU145 cells; assay type: functional, cell-based; procedure, shortened: as §1
HeLa = test: Cytotoxicity against human HeLa cells; assay type: functional, cell-based; procedure, shortened: as §1
MDA-MB-231 = test: Cytotoxicity against human MDA-MB-231 cells; assay type: functional, cell-based; procedure, shortened: as §1
HCT-116 = test: Cytotoxicity against human HCT116 cells; assay type: functional, cell-based; procedure, shortened: as §1
Bos taurus [1] = organism: Bos taurus; test: Inhibition of calf thymus topoisomerase 1 assessed as relaxation of supercoiled DNA pBR322 at 2 uM relative to camptothecin
[2] = target: DNA topoisomerase 2-alpha (Homo sapiens) (UniProt P11388); test: Inhibition of human topoisomerase 2alpha assessed as relaxation of supercoiled DNA pBR322 at 10 uM relative to etoposide
DNA topoisomerase 2-alpha (Homo sapiens), sequence (P11388 whole entry): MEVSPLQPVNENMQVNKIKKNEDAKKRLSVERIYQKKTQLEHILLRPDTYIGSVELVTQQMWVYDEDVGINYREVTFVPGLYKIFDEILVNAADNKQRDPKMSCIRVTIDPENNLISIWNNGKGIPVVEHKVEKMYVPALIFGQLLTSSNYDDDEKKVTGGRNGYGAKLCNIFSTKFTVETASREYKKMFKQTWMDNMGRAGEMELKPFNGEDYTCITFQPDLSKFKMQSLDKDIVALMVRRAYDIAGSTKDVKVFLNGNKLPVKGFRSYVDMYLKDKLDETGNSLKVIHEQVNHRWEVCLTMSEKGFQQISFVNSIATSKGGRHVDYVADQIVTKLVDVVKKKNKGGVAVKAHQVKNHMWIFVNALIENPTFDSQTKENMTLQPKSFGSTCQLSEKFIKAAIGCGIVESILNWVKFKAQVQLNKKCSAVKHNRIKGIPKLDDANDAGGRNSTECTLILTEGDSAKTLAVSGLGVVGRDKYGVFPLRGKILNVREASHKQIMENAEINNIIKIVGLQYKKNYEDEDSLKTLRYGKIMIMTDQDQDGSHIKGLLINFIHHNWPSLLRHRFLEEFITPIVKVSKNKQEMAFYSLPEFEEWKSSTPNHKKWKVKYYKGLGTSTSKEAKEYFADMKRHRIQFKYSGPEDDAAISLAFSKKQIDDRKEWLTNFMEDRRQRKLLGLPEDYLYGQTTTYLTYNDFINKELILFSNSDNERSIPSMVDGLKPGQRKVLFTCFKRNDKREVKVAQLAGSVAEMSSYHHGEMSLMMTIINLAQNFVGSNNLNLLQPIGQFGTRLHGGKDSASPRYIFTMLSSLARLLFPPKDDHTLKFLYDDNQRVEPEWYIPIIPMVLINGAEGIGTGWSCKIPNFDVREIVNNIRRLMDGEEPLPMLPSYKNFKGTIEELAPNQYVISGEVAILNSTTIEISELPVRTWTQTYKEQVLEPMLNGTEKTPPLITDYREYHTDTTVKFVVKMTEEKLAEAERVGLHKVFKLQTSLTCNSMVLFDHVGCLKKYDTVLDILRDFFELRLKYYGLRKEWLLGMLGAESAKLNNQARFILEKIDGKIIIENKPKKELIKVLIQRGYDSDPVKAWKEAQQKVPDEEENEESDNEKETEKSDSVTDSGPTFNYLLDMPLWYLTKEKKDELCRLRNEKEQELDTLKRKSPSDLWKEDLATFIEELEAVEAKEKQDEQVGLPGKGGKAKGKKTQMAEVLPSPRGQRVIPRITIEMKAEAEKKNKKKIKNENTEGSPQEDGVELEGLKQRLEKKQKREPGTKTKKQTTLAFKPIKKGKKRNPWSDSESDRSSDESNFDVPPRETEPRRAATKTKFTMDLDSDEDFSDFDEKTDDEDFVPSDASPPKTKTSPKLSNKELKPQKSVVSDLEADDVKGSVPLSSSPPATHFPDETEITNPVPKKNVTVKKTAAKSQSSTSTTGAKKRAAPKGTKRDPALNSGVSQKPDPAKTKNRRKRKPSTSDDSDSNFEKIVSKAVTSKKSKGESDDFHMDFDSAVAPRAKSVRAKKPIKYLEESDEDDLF
Procedure, shortened: (§2)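 Human topo IIα (2 units) with 200 ng supercoiled pBR322 in 10 mM Tris-HCl pH 7.9, 50 mM NaCl, 5 mM MgCl2, 1 mM EDTA, 1 mM ATP, 15 µg/mL BSA, 30 min at 30 °C. Compounds at 2 or 10 µM, from 20 mM DMSO stocks. Stopped with EDTA. Products on 1% agarose, stained with ethidium bromide. Supercoiled DNA quantified under UV.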

Bos taurus [3] = organism: Bos taurus; test: Inhibition of calf thymus topoisomerase 1 assessed as relaxation of supercoiled DNA pBR322 at 20 uM relative to camptothecin
[4] = target: DNA topoisomerase 2-alpha (Homo sapiens) (UniProt P11388); test: Inhibition of human topoisomerase 2alpha assessed as relaxation of supercoiled DNA pBR322 at 2 uM relative to etoposide; procedure, shortened: as §2

Compound COc1cccc2c1C(=O)c1c(O)c3c(c(O)c1C2=O)C[C@@](O)(C(=O)CO)C[C@@H]3O[C@H]1C[C@H](N)[C@H](O)[C@H](C)O1 [DOXORUBICIN] has an IC50 (HL-60) of 0.72 µM, an IC50 (DU-145) of 1.57 µM and an IC50 (HeLa) of 3.09 µM. For the same compound, the IC50 (MDA-MB-231) was 1.39 µM and the IC50 (HCT-116) was 1.1 µM.

N[C@H]1CCN(c2c(F)cc3c(=O)c(C(=O)O)cn4c3c2Sc2ccccc2-4)C1 showed an IC50 (HL-60) of 11.5 µM, an inhibition (Bos taurus [1]) of 45.1% and an IC50 (DU-145) of 19.3 µM. It also gave an IC50 (HeLa) of 5.08 µM, an IC50 (MDA-MB-231) of 19.2 µM and an inhibition [2] of 91.7%. It also gave an inhibition (Bos taurus [3]) of 97.2%, an IC50 (HCT-116) of 2.41 µM and an inhibition [4] of 57%.

For COc1cc([C@@H]2c3cc4c(cc3[C@@H](O[C@@H]3O[C@@H]5CO[C@@H](C)O[C@H]5[C@H](O)[C@H]3O)[C@H]3COC(=O)[C@H]23)OCO4)cc(OC)c1O [ETOPOSIDE], the IC50 (HL-60) was 1.44 µM, the IC50 (DU-145) was 29.8 µM and the IC50 (HeLa) was 18.2 µM. For the same compound, the IC50 (MDA-MB-231) was 16.2 µM, the inhibition [2] was 40.9% and the IC50 (HCT-116) was 15.1 µM. The inhibition [4] was 0.7%.

In the case of N[C@H]1CCN(c2c(F)cc3c(=O)c(C(=O)O)cn4c3c2Oc2nc(O)ncc2-4)C1, the IC50 (HL-60) is reported as > 50 µM, the inhibition (Bos taurus [1]) is reported as 32.4% and the IC50 (DU-145) is reported as > 50 µM. For the same compound, the IC50 (HeLa) was > 50 µM, the IC50 (MDA-MB-231) was > 50 µM and the inhibition [2] was 28.8%. For the same compound, the inhibition (Bos taurus [3]) was 0%, the IC50 (HCT-116) was > 50 µM and the inhibition [4] was 0%.

For N[C@H]1CCN(c2c(F)cc3c(=O)c(C(=O)O)cn4c3c2Oc2cc(S(=O)(=O)O)c3ccccc3c2-4)C1, the IC50 (HL-60) was > 50 µM, the inhibition (Bos taurus [1]) was 39.1% and the IC50 (DU-145) was > 50 µM. The IC50 (HeLa) was > 50 µM, the IC50 (MDA-MB-231) was > 50 µM and the inhibition [2] was 24.7%. For the same compound, the inhibition (Bos taurus [3]) was 25%, the IC50 (HCT-116) was > 50 µM and the inhibition [4] was 1.9%.

Compound N[C@H]1CCN(c2c(F)cc3c(=O)c(C(=O)O)cn4c3c2Oc2ccc(Cl)cc2-4)C1 has an IC50 (HL-60) of 1.63 µM, an inhibition (Bos taurus [1]) of 87.9% and an IC50 (DU-145) of 17.6 µM. For the same compound, the IC50 (HeLa) was 2.01 µM, the IC50 (MDA-MB-231) was 19.3 µM and the inhibition [2] was 88.6%. It also gave an inhibition (Bos taurus [3]) of 86.1%, an IC50 (HCT-116) of 2.56 µM and an inhibition [4] of 89%.

N[C@H]1CCN(c2c(F)cc3c(=O)c(C(=O)O)cn4c3c2Oc2ccccc2-4)C1 gave an IC50 (HL-60) of 2.4 µM, an inhibition (Bos taurus [1]) of 88.9% and an IC50 (DU-145) of 1.82 µM. It also gave an IC50 (HeLa) of 2.33 µM, an IC50 (MDA-MB-231) of 4.34 µM and an inhibition [2] of 89.4%. It also gave an inhibition (Bos taurus [3]) of 90.2%, an IC50 (HCT-116) of 0.87 µM and an inhibition [4] of 89.1%.

For O=C(O)c1cn2c3c(c(F)c(F)cc3c1=O)Oc1ccccc1-2, the IC50 (HL-60) was > 50 µM, the inhibition (Bos taurus [1]) was 53.5% and the IC50 (DU-145) was > 50 µM. The IC50 (HeLa) was > 50 µM, the IC50 (MDA-MB-231) was > 50 µM and the inhibition [2] was 82.4%. It also gave an inhibition (Bos taurus [3]) of 96.6%, an IC50 (HCT-116) of 6.3 µM and an inhibition [4] of 0.5%.

Work on CC[C@@]1(O)C(=O)OCc2c1cc1n(c2=O)Cc2cc3ccccc3nc2-1 [CAMPTOTHECIN] yielded an IC50 (HL-60) of 0.013 µM, an inhibition (Bos taurus [1]) of 63.3% and an IC50 (DU-145) of 3.2 µM. It also gave an IC50 (HeLa) of 1.08 µM, an IC50 (MDA-MB-231) of 4.16 µM and an inhibition (Bos taurus [3]) of 84.1%. It also gave an IC50 (HCT-116) of 1 µM.

N[C@H]1CCN(c2c(F)cc3c(=O)c(C(=O)O)cn4c3c2Oc2ccc([N+](=O)[O-])cc2-4)C1 showed an IC50 (HL-60) of 9.93 µM, an inhibition (Bos taurus [1]) of 65.7% and an IC50 (DU-145) of 13.8 µM. For the same compound, the IC50 (HeLa) was 17.7 µM, the IC50 (MDA-MB-231) was 19.8 µM and the inhibition [2] was 91.6%. The inhibition (Bos taurus [3]) was 95.3%, the IC50 (HCT-116) was 7.45 µM and the inhibition [4] was 26%.
